Assay results from ChEMBL document CHEMBL1649122, “Abc1p is a multidrug efflux transporter that tips the balance in favor of innate azole resistance in Candida krusei” (2009).
≈ marks a conversion by molar mass, not a printed value. Calls of active or inactive are those of the source. The rule behind the calls is not given here.

Assays:
Pichia kudriavzevii [1] = test: Antimicrobial activity against Candida krusei NZCDC 89.021 after 48 hrs by CLSI method; format: functional; settings: NZCDC 89.021, 48 h
Method in brief: (§1)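 Azole MICs were determined by the CLSI M27-A2 broth microdilution reference method. They were interpreted against the CLSI breakpoints. Strains were maintained in YPD medium (1% yeast extract, 2% peptone, 2% glucose).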

Pichia kudriavzevii [2] = test: Antimicrobial activity against Candida krusei B2399 after 48 hrs by liquid microdilution assay; format: functional; settings: B2399, 48 h
Method in brief: (§2)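 Liquid broth microdilution susceptibility assay in CSM medium at pH 7.0, which was also the medium used for the expression studies. Fungal strains were maintained in YPD. The S. cerevisiae test strains carry C. krusei ABC1 or fungal ERG11 alleles integrated at the chromosomal PDR5 locus.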

Pichia kudriavzevii [3] = test: Antimicrobial activity against Candida krusei NZCDC 89.021 after 48 hrs by liquid microdilution assay; format: functional; settings: NZCDC 89.021, 48 h; method in brief: as §2
Pichia kudriavzevii [4] = test: Antimicrobial activity against Candida krusei NZCDC 89.102 after 48 hrs by CLSI method; format: functional; method in brief: as §1
Saccharomyces cerevisiae [5] = test: Fold resistant, ratio of MIC for Saccharomyces cerevisiae isolate ADdelta overexpressing Saccharomyces cerevisiae ERG11 to MIC for Saccharomyces cerevisiae isolate ADdelta overexpressing Abc1p; format: functional
Method in brief: (§3)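 Fold resistance is the ratio of azole MICs between S. cerevisiae overexpressing strains. The MICs were measured by liquid broth microdilution in CSM medium at pH 7.0. The ERG11 or ABC1 constructs are integrated at the PDR5 locus.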

Pichia kudriavzevii [6] = test: Antimicrobial activity against Candida krusei NZCDC 89.102 after 48 hrs by liquid microdilution assay; format: functional; settings: NZCDC 89.102, 48 h; method in brief: as §2
Saccharomyces cerevisiae [7] = test: Fold resistant, ratio of MIC for Saccharomyces cerevisiae isolate ADdelta overexpressing Candida albicans ERG11A to MIC for Saccharomyces cerevisiae isolate ADdelta overexpressing Abc1p; format: functional; method in brief: as §3
Saccharomyces cerevisiae [8] = test: Fold resistant, ratio of MIC for Saccharomyces cerevisiae isolate ADdelta overexpressing Candida krusei ERG11g to MIC for Saccharomyces cerevisiae isolate ADdelta overexpressing Abc1p; format: functional; method in brief: as §3
Pichia kudriavzevii [9] = test: Antimicrobial activity against Candida krusei NZCDC 89.221 after 48 hrs by liquid microdilution assay; format: functional; settings: NZCDC 89.221, 48 h; method in brief: as §2
Saccharomyces cerevisiae [10] = test: Antimicrobial activity against Saccharomyces cerevisiae isolate ADdelta overexpressing Candida albicans ERG11A after 48 hrs by liquid microdilution assay; format: functional; method in brief: as §2
Pichia kudriavzevii [11] = test: Antimicrobial activity against Candida krusei NZCDC 89.221 after 48 hrs by CLSI method; format: functional; method in brief: as §1
Saccharomyces cerevisiae [12] = test: Fold resistant, ratio of MIC for Saccharomyces cerevisiae isolate ADdelta overexpressing Candida krusei ERG11C to MIC for Saccharomyces cerevisiae isolate ADdelta overexpressing Abc1p; format: functional; method in brief: as §3
Pichia kudriavzevii [13] = test: Antimicrobial activity against Candida krusei NZCDC 90.147 after 48 hrs by CLSI method; format: functional; method in brief: as §1
Pichia kudriavzevii [14] = test: Antimicrobial activity against Candida krusei B2399 after 48 hrs by CLSI method; format: functional; settings: B2399, 48 h; method in brief: as §1
Saccharomyces cerevisiae [15] = test: Antimicrobial activity against Saccharomyces cerevisiae isolate AD overexpressing Candida krusei ERG11C after 48 hrs by liquid microdilution assay; format: functional; method in brief: as §2
Pichia kudriavzevii [16] = test: Increase in ERG11 mRNA expression in Candida krusei B2399 at 2 times MIC concentration after 1 hr by hot-phenol extraction based Northern blotting; format: functional, organism-based
Method in brief: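 Logarithmically grown C. krusei B2399 was exposed to azole for 60 min (2x MIC for VRC, MCZ and ITC; 1x MIC for FLC) alongside an untreated control. Total RNA was extracted with hot phenol, and 10 µg was run on 1.2% denaturing agarose. It was Northern blotted and probed with a radiolabeled ERG11 fragment. ACT1 mRNA served as internal control, with EtBr-stained rRNA showing loading.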

[17] = target: ATP binding cassette transporter Abc1p (Issatchenkia orientalis) (UniProt Q09GQ4); test: Inhibition of Candida krusei ABC1 expressed in Saccharomyces cerevisiae isolate ADdelta at 0.026 nM; settings: Pichia kudriavzevii
Method in brief: (§4)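 Agarose disk-diffusion test of S. cerevisiae AD overexpressing C. krusei Abc1p, with the parent AD strain as comparison. Cells were pregrown from YPD overnight into CSM to mid-log at 30°C. They were seeded at OD600 0.008 in CSM with 0.6% agarose, overlaid on CSM agar (pH 7.0). Paper disks carrying set nmol amounts of xenobiotic were applied, and plates were incubated at 30°C for 48 h before reading growth inhibition zones.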

Saccharomyces cerevisiae [18] = test: Antimicrobial activity against Saccharomyces cerevisiae isolate ADdelta overexpressing Abc1p after 48 hrs by liquid microdilution assay; format: functional; method in brief: as §2
Saccharomyces cerevisiae [19] = test: Antimicrobial activity against Saccharomyces cerevisiae isolate ADdelta overexpressing Candida krusei ERG11g after 48 hrs by liquid microdilution assay; format: functional; method in brief: as §2
Pichia kudriavzevii [20] = test: Antimicrobial activity against Candida krusei IFO0011 after 48 hrs by CLSI method; format: functional; settings: IFO0011, 48 h; method in brief: as §1
Saccharomyces cerevisiae [21] = test: Antimicrobial activity against Saccharomyces cerevisiae isolate ADdelta overexpressing Saccharomyces cerevisiae ERG11 after 48 hrs by liquid microdilution assay; format: functional; method in brief: as §2
[22] = target: ATP binding cassette transporter Abc1p (Issatchenkia orientalis) (UniProt Q09GQ4); test: Inhibition of Candida krusei B2399 Abc1p assessed as reduction of itraconazole MIC at 1 ug after 48 hrs by agarose diffusion assay; settings: Pichia kudriavzevii
[23] = target: ATP binding cassette transporter Abc1p (Issatchenkia orientalis) (UniProt Q09GQ4); test: Inhibition of Candida krusei IF011 Abc1p assessed as reduction of itraconazole MIC at 1 ug after 48 hrs by agarose diffusion assay; settings: Pichia kudriavzevii
[24] = target: ATP binding cassette transporter Abc1p (Issatchenkia orientalis) (UniProt Q09GQ4); test: Inhibition of Candida krusei Abc1g expressed in Saccharomyces cerevisiae isolate ADdelta assessed as reduction of itraconazole MIC at 2.5 ug/ml after 48 hrs by checkerboard susceptibility assay; settings: Pichia kudriavzevii
Method in brief: (§5)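 Checkerboard liquid microdilution in CSM (pH 7.0). FLC or ITC MICs of AD/CkABC1g or C. krusei B2399 were measured across a range of milbemycin concentrations. Interaction was expressed as fractional inhibitory concentration index (FICI).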

[25] = target: ATP binding cassette transporter Abc1p (Issatchenkia orientalis) (UniProt Q09GQ4); test: Inhibition of Candida krusei Abc1p expressed in Saccharomyces cerevisiae isolate AD assessed as reduction of itraconazole MIC at 1 ug after 48 hrs by agarose diffusion assay; settings: Pichia kudriavzevii
[26] = target: ATP binding cassette transporter Abc1p (Issatchenkia orientalis) (UniProt Q09GQ4); test: Inhibition of Candida krusei Abc1g expressed in Saccharomyces cerevisiae isolate ADdelta assessed as reduction of fluconazole MIC at 2.5 ug/ml after 48 hrs by checkerboard susceptibility assay; settings: Pichia kudriavzevii; method in brief: as §5
[27] = target: ATP binding cassette transporter Abc1p (Issatchenkia orientalis) (UniProt Q09GQ4); test: Inhibition of Candida krusei B2399 Abc1p assessed as reduction of itraconazole MIC at 2.5 ug/ml after 48 hrs by checkerboard susceptibility assay; settings: Pichia kudriavzevii; method in brief: as §5
[28] = target: ATP binding cassette transporter Abc1p (Issatchenkia orientalis) (UniProt Q09GQ4); test: Inhibition of Candida krusei B2399 Abc1p assessed as reduction of fluconazole MIC at 2.5 ug/ml after 48 hrs by checkerboard susceptibility assay; settings: Pichia kudriavzevii; method in brief: as §5
[29] = target: ATP binding cassette transporter Abc1p (Issatchenkia orientalis) (UniProt Q09GQ4); test: Inhibition of Candida krusei ABC1 expressed in Saccharomyces cerevisiae isolate ADdelta at 46 nM; settings: Pichia kudriavzevii; method in brief: as §4
[30] = target: ATP binding cassette transporter Abc1p (Issatchenkia orientalis) (UniProt Q09GQ4); test: Inhibition of Candida krusei ABC1 expressed in Saccharomyces cerevisiae isolate ADdelta at 2 nM; settings: Pichia kudriavzevii
Pichia kudriavzevii [31] = test: Antimicrobial activity against Candida krusei NZCDC 90.147 after 48 hrs by liquid microdilution assay; format: functional; settings: NZCDC 90.147, 48 h; method in brief: as §2
Pichia kudriavzevii [32] = test: Antimicrobial activity against Candida krusei IFO0011 after 48 hrs by liquid microdilution assay; format: functional; settings: IFO0011, 48 h; method in brief: as §2
[33] = target: ATP binding cassette transporter Abc1p (Issatchenkia orientalis) (UniProt Q09GQ4); test: Inhibition of Candida krusei ABC1 expressed in Saccharomyces cerevisiae isolate ADdelta at 0.28 nM; settings: Pichia kudriavzevii
[34] = target: ATP binding cassette transporter Abc1p (Issatchenkia orientalis) (UniProt Q09GQ4); test: Inhibition of Candida krusei ABC1 expressed in Saccharomyces cerevisiae isolate ADdelta at 8 nM; settings: Pichia kudriavzevii
[35] = target: ATP binding cassette transporter Abc1p (Issatchenkia orientalis) (UniProt Q09GQ4); test: Inhibition of Candida krusei ABC1 expressed in Saccharomyces cerevisiae isolate ADdelta at 22 nM; settings: Pichia kudriavzevii

Compound	MIC (Pichia kudriavzevii [1])	MIC (Pichia kudriavzevii [2])	MIC (Pichia kudriavzevii [3])	MIC (Pichia kudriavzevii [4])	ratio (Saccharomyces cerevisiae [5])	MIC (Pichia kudriavzevii [6])	ratio (Saccharomyces cerevisiae [7])	ratio (Saccharomyces cerevisiae [8])	MIC (Pichia kudriavzevii [9])	MIC (Saccharomyces cerevisiae [10])	MIC (Pichia kudriavzevii [11])	ratio (Saccharomyces cerevisiae [12])	MIC (Pichia kudriavzevii [13])	MIC (Pichia kudriavzevii [14])	MIC (Saccharomyces cerevisiae [15])	MIC (Saccharomyces cerevisiae [18])	MIC (Saccharomyces cerevisiae [19])	MIC (Pichia kudriavzevii [20])	MIC (Saccharomyces cerevisiae [21])	also measured
Clc1ccc(COC(Cn2ccnc2)c2ccc(Cl)cc2Cl)c(Cl)c1 (stereo unspecified) [MICONAZOLE]	2 µg/mL (≈ 4.81 µM)	2 µg/mL (≈ 4.81 µM)	4 µg/mL (≈ 9.61 µM)	2 µg/mL (≈ 4.81 µM)	4	4 µg/mL (≈ 9.61 µM)	8	64	4 µg/mL (≈ 9.61 µM)	0.063 µg/mL (≈ 0.151 µM)	2 µg/mL (≈ 4.81 µM)	16	4 µg/mL (≈ 9.61 µM)	4 µg/mL (≈ 9.61 µM)	0.125 µg/mL (≈ 0.3 µM)	0.0078 µg/mL (≈ 0.0187 µM)	0.5 µg/mL (≈ 1.2 µM)	4 µg/mL (≈ 9.61 µM)	0.031 µg/mL (≈ 0.0745 µM)	Activity (Pichia kudriavzevii [16]): Active; Activity [17]: inactive
CC1=C[C@H]2C(=O)O[C@H]3C[C@@H](C/C=C(\C)C[C@@H](C)/C=C/C=C(\C)[C@]2(O)[C@H](O)[C@@H]1O)O[C@@]1(CC[C@H](C)[C@@H](C)O1)C3																				Activity [22]: Active; Activity [23]: Active; Activity [24]: Active; Activity [25]: Active; Activity [26]: Active; Activity [27]: Active; Activity [28]: Active
CN(C/C=C/C#CC(C)(C)C)Cc1cccc2ccccc12																				Activity [29]: inactive
C/C=C/C/C=C/CCC(=O)[C@H]1O[C@H]1C(N)=O																				Activity [30]: Active
C[C@@H](c1ncncc1F)[C@](O)(Cn1cncn1)c1ccc(F)cc1F [VORICONAZOLE]	0.5 µg/mL (≈ 1.43 µM)	1 µg/mL (≈ 2.86 µM)	2 µg/mL (≈ 5.73 µM)	0.5 µg/mL (≈ 1.43 µM)	8	2 µg/mL (≈ 5.73 µM)	4	64	1 µg/mL (≈ 2.86 µM)	0.031 µg/mL (≈ 0.0887 µM)	0.5 µg/mL (≈ 1.43 µM)	8	1 µg/mL (≈ 2.86 µM)	0.5 µg/mL (≈ 1.43 µM)	0.063 µg/mL (≈ 0.18 µM)	0.0078 µg/mL (≈ 0.0223 µM)	0.5 µg/mL (≈ 1.43 µM)	1 µg/mL (≈ 2.86 µM)	0.063 µg/mL (≈ 0.18 µM)	MIC (Pichia kudriavzevii [31]): 2 µg/mL (≈ 5.73 µM); Activity (Pichia kudriavzevii [16]): Active; MIC (Pichia kudriavzevii [32]): 1 µg/mL (≈ 2.86 µM)
CC(=O)N1CCN(c2ccc(OCC3COC(Cn4ccnc4)(c4ccc(Cl)cc4Cl)O3)cc2)CC1 (stereo unspecified) [KETOCONAZOLE]	0.5 µg/mL (≈ 0.941 µM)	2 µg/mL (≈ 3.76 µM)	4 µg/mL (≈ 7.53 µM)	0.5 µg/mL (≈ 0.941 µM)	2	4 µg/mL (≈ 7.53 µM)	4	64	2 µg/mL (≈ 3.76 µM)	0.125 µg/mL (≈ 0.235 µM)	0.5 µg/mL (≈ 0.941 µM)	2	1 µg/mL (≈ 1.88 µM)	0.5 µg/mL (≈ 0.941 µM)	0.063 µg/mL (≈ 0.119 µM)	0.031 µg/mL (≈ 0.0583 µM)	2 µg/mL (≈ 3.76 µM)	1 µg/mL (≈ 1.88 µM)	0.063 µg/mL (≈ 0.119 µM)	Activity [33]: inactive; MIC (Pichia kudriavzevii [31]): 4 µg/mL (≈ 7.53 µM); MIC (Pichia kudriavzevii [32]): 2 µg/mL (≈ 3.76 µM)
CO[C@@H]1C[C@@H](C[C@H]2CC[C@H](C)[C@H]([C@@H](C)C(=O)O)O2)O[C@]2(O[C@](C)([C@H]3CC[C@@](C)([C@@H]4O[C@@H]([C@H]5O[C@@](O)(CO)[C@H](C)C[C@@H]5C)C[C@@H]4C)O3)C[C@H]2C)[C@@H]1C																				Activity [34]: Active
NYSTATIN																				Activity [35]: inactive
